Data published in ChEMBL document CHEMBL1145965, “4-Substituted 4-hydroxycyclohexa-2,5-dien-1-ones with selective activities against colon and renal cancer cell lines” (J Med Chem, 2003).

Legend:
[1] = system: K562; assay: Concentration of compound that cause 50% cytotoxicity of K-562 leukemia cell line; type: functional; conditions: Homo sapiens, read-out: LC50 (the source's name)
In short: (§1)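 NCI 60-cell-line panel screen. Each line was seeded in 96-well plates at a density set by its growth characteristics and incubated drug-free for 24 h. Test agents were then added at five 10-fold dilutions, with a top concentration of 100 μM.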

[2] = system: A549; assay: Concentration of compound that cause 50% cytotoxicity of A549/ATCC non small cell lung cancer cell line; type: functional; conditions: Homo sapiens, read-out: Log LC50 (the source's name) (converted); in short: as §1
[3] = system: SK-MEL-2; assay: Concentration of compound that cause 50% cytotoxicity of SK-MEL-2 melanoma cell line; type: functional; conditions: Homo sapiens, read-out: Log LC50 (the source's name) (converted); in short: as §1
[4] = system: OVCAR-4; assay: Concentration of compound that cause 50% cytotoxicity of OVCAR-4 ovarian cancer cell line; type: functional; conditions: Homo sapiens, read-out: Log LC50 (the source's name) (converted); in short: as §1
[5] = system: MCF7; assay: Inhibitory activity against MCF-7 mammary carcinoma cell line; type: functional, cell-based; conditions: Homo sapiens
In short: (§2)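 Cells grown in RPMI 1640 with 2 mM L-glutamine and 10% fetal calf serum, 37 °C, 5% CO2. Seeded at 5 × 10³ per well, 24 h adherence, then drug 0.1 nM–100 μM final (n = 8; DMSO stocks, dilutions in medium) for 72 h.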

[6] = system: BT-549; assay: Concentration of compound that cause 50% cytotoxicity of BT-549 breast cancer cell line; type: functional; conditions: Homo sapiens, read-out: Log LC50 (the source's name) (converted); in short: as §1
[7] = system: Panel NCI-60 (60 carcinoma cell lines); assay: In vitro mean growth inhibitory activity against 60-cell panel; type: functional; conditions: Homo sapiens
[8] = system: HCT-116; assay: In vitro lethal concentration against most sensitive colon HCT116 cell line; type: functional; conditions: Homo sapiens, read-out: LC50 (the source's name)
[9] = system: SW-620; assay: In vitro lethal concentration against least sensitive colon SW-620 cell line; type: functional; conditions: Homo sapiens, read-out: LC50 (the source's name)
[10] = system: SK-MEL-5; assay: Concentration of compound that cause 50% cytotoxicity of SK-MEL-5 melanoma cell line; type: functional; conditions: Homo sapiens, read-out: Log LC50 (the source's name) (converted); in short: as §1
[11] = system: MCF7; assay: Concentration of compound that cause 50% cytotoxicity of MCF-7 breast cancer cell line; type: functional; conditions: Homo sapiens, read-out: Log LC50 (the source's name) (converted); in short: as §1
[12] = system: SF-268; assay: Concentration of compound that cause 50% cytotoxicity of SF-268 CNS cancer cell line; type: functional; conditions: Homo sapiens, read-out: Log LC50 (the source's name) (converted); in short: as §1
[13] = system: Malme-3M; assay: Concentration of compound that cause 50% cytotoxicity of MALME -3M melanoma cell line; type: functional; conditions: Homo sapiens, read-out: Log LC50 (the source's name) (converted); in short: as §1
[14] = system: HCT-116; assay: Inhibitory activity against HCT116 colon cancer cell line; type: functional, cell-based; conditions: Homo sapiens; in short: as §2
[15] = system: OVCAR-3; assay: Concentration of compound that cause 50% cytotoxicity of OVCAR-3 ovarian cancer cell line; type: functional; conditions: Homo sapiens, read-out: Log LC50 (the source's name) (converted); in short: as §1
[16] = system: NCI-H460; assay: Concentration of compound that cause 50% cytotoxicity of NCI-H460 non small cell lung cancer cell line; type: functional; conditions: Homo sapiens, read-out: Log LC50 (the source's name) (converted); in short: as §1
[17] = system: HOP-92; assay: Concentration of compound that cause 50% cytotoxicity of HOP-92 non small cell lung cancer cell line; type: functional; conditions: Homo sapiens, read-out: Log LC50 (the source's name) (converted); in short: as §1
[18] = system: SF-295; assay: Concentration of compound that cause 50% cytotoxicity of SF-295 CNS cancer cell line; type: functional; conditions: Homo sapiens, read-out: Log LC50 (the source's name) (converted); in short: as §1
[19] = system: COLO 205; assay: Concentration of compound that cause 50% cytotoxicity of COLO 205 colon cancer cell line; type: functional; conditions: Homo sapiens, read-out: Log LC50 (the source's name) (converted); in short: as §1
[20] = system: ACHN; assay: In vitro lethal concentration against most sensitive ACHN cell line; type: functional; conditions: Homo sapiens, read-out: LC50 (the source's name)
[21] = system: CAKI-1; assay: Concentration of compound that cause 50% cytotoxicity of CAKI-1 renal cancer cell line; type: functional; conditions: Homo sapiens, read-out: Log LC50 (the source's name) (converted); in short: as §1
[22] = system: IGROV-1; assay: Concentration of compound that cause 50% cytotoxicity of IGROV1 ovarian cancer cell line; type: functional; conditions: Homo sapiens, read-out: Log LC50 (the source's name) (converted); in short: as §1
[23] = Inhibitory activity against MDA-468 mammary carcinoma cell line; type: functional, cell-based, Homo sapiens; conditions: mda-mb-468; in short: as §2
[24] = system: MOLT-4; assay: Concentration of compound that cause 50% cytotoxicity of MOLT-4 leukemia cell line; type: functional; conditions: Homo sapiens, read-out: LC50 (the source's name); in short: as §1
[25] = system: SK-OV-3; assay: Concentration of compound that cause 50% cytotoxicity of SK-OV-3 ovarian cancer cell line; type: functional; conditions: Homo sapiens, read-out: Log LC50 (the source's name) (converted); in short: as §1
[26] = system: KM12; assay: Concentration of compound that cause 50% cytotoxicity of KM12 colon cancer cell line; type: functional; conditions: Homo sapiens, read-out: Log LC50 (the source's name) (converted); in short: as §1
[27] = system: MDA-MB-435; assay: Concentration of compound that cause 50% cytotoxicity of MDA-MB-435 breast cancer cell line; type: functional; conditions: Homo sapiens, read-out: Log LC50 (the source's name) (converted); in short: as §1
[28] = system: UACC-257; assay: Concentration of compound that cause 50% cytotoxicity of UACC-257 melanoma cell line; type: functional; conditions: Homo sapiens, read-out: Log LC50 (the source's name) (converted)
[29] = system: NCI-H226; assay: Concentration of compound that cause 50% cytotoxicity of NCI-H226 non small cell lung cancer cell line; type: functional; conditions: Homo sapiens, read-out: Log LC50 (the source's name) (converted); in short: as §1
[30] = system: OVCAR-5; assay: Concentration of compound that cause 50% cytotoxicity of OVCAR-5 ovarian cancer cell line; type: functional; conditions: Homo sapiens, read-out: Log LC50 (the source's name) (converted); in short: as §1
[31] = system: HL-60; assay: Concentration of compound that cause 50% cytotoxicity of HL-60(TB) leukemia cell line; type: functional; conditions: Homo sapiens, read-out: Log LC50 (the source's name) (converted); in short: as §1
[32] = system: UO-31; assay: Concentration of compound that cause 50% cytotoxicity of UO-31 renal cancer cell line; type: functional; conditions: Homo sapiens, read-out: Log LC50 (the source's name) (converted)

Structure (SMILES): O=C1C=CC(O)(c2nc3ccccc3s2)C=C1
- CC50 [1]: > 4 µM
- CC50 [2]: 43.7 µM
- CC50 [3]: 7.08 µM
- CC50 [4]: 3.8 µM
- IC50 [5]: 0.35 µM
- CC50 [6]: 4.79 µM
- GI50 [7]: 0.23 µM
- CC50 [8]: 0.43 µM
- CC50 [9]: > 100 µM
- CC50 [10]: 24 µM
- CC50 [11]: 4.07 µM
- CC50 [12]: 6.31 µM
- CC50 [13]: 2.34 µM
- IC50 [14]: 0.04 µM
- CC50 [15]: 2.88 µM
- CC50 [16]: 44.7 µM
- CC50 [17]: 3.72 µM
- CC50 [18]: 4.68 µM
- CC50 [19]: 5.13 µM
- CC50 [20]: 0.69 µM
- CC50 [21]: 1.35 µM
- CC50 [22]: 5.37 µM
- IC50 [23]: 0.79 µM
- CC50 [24]: > 4 µM
- CC50 [25]: 38 µM
- CC50 [26]: 4.37 µM
- CC50 [27]: 1.51 µM
- CC50 [28]: 9.77 µM
- CC50 [29]: 23.4 µM
- CC50 [30]: 1.86 µM
- CC50 [31]: 0.741 µM
- CC50 [32]: 0.955 µM
